Results on three molecules are retold here after PMC3806199 (Nature communications, 2013).

Data set [1] has as its system interscapular BAT. Put plainly: FDG PET/CT imaging of BAT metabolic activity. The format is in vivo, mouse. The following applies: versus cold-acclimated mice.
The test system of data set [2] is BAT. The experiment in a line: NIR fluorescence imaging. It is filed as in vivo, mouse. The following applies: 100 nmol iv, 1 hr, IRDye800 conjugate. An outline of the steps:
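Subjects were 6-week-old C57BL/6 males, n=3 per group, with experiments done twice. Mice were pre-housed at 6 °C or RT, with propranolol where indicated. IRDye800-conjugated test peptide or a control WAT-homing peptide was given i.v. and circulated 1 h. Interscapular BAT and i.p. WAT were resected and imaged by NIR fluorescence with 785 nm laser excitation. Data are mean ± s.e.m.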

Bridge positions count the residues as written; N and C are the ends. Ends that are not written are not given here.

Regarding `CC(C)NCC(O)COc1cccc2ccccc12` (stereo not drawn) [propranolol], the “reduction in FDG uptake by BAT, warm-acclimation combined with propranolol treatment” value in data set [1] (propranolol ip 5 mg/kg) is given as 4.1 fold.

As to CKGGRAKDC (disulfide 1-9 (inferred)), the “accumulation in WAT and BAT (resected tissues)” value in data set [2] was “accumulation in WAT, but not in BAT”.

Take `OC[C@H]1O[C@@H](O)[C@H]([18F])[C@@H](O)[C@@H]1O` [FDG, fluorine-18 deoxyglucose]: the “reduction in FDG uptake by BAT as a result of warm-acclimation” value in data set [1] stood at 1.7 fold.
